PMC4281708 (Cancer research, 2012)
Residue numbers refer to the chain shown, from its start. Entries after “also recorded” stand apart in the source; their conditions may differ. Read-outs that look alike come from different tables or passages of the source.

Key:
[1] = system: VCaP cells; experiment: Cell viability; format: cell-based, human; settings: for growth inhibition of VCaP cells stimulated by spironolactone: 0.1, 1 or 5μM abiraterone, 10μM bicalutamide or 10μM MDV3100, 7 days; for proliferation of VCaP (WT-AR): 1 and 10μM, CSS, 7 days
[2] = system: LNCaP cells; experiment: Cell viability; format: cell-based, human; settings: for growth inhibition of LNCaP cells stimulated by eplerenone / growth inhibition of LNCaP cells stimulated by spironolactone: 0.1, 1 or 5μM abiraterone, 10μM bicalutamide or 10μM MDV3100, 7 days; for proliferation of hormone-stripped LNCaP (T877A-AR): 1 and 10μM, CSS, 7 days
[3] = system: PSA and TMPRSS2 mRNA expression in LNCaP cells; experiment: Quantitative RT-PCR of AR-regulated genes, LNCaP; format: cell-based, human
Procedure, shortened: (§1)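 Cells held 24 h in phenol red-free medium with charcoal-stripped serum, then treated 5 h with test compound (0.1–10 µM) or 0.1nM R1881. After RNA extraction and cDNA synthesis, SYBR Green qPCR for PSA and TMPRSS2 used 50ng cDNA per reaction, each sample run in duplicate. Normalised to actin and GAPDH, relative to a reference sample (2^-ΔΔCt). 3 independent experiments, mean ± SEM.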

[4] = target: T1, LNCaP (T877A-AR) (Homo sapiens, UniProt P10275, T878A); experiment: cell-based; format: binding
T1 sequence (P10275 1-920 T878A): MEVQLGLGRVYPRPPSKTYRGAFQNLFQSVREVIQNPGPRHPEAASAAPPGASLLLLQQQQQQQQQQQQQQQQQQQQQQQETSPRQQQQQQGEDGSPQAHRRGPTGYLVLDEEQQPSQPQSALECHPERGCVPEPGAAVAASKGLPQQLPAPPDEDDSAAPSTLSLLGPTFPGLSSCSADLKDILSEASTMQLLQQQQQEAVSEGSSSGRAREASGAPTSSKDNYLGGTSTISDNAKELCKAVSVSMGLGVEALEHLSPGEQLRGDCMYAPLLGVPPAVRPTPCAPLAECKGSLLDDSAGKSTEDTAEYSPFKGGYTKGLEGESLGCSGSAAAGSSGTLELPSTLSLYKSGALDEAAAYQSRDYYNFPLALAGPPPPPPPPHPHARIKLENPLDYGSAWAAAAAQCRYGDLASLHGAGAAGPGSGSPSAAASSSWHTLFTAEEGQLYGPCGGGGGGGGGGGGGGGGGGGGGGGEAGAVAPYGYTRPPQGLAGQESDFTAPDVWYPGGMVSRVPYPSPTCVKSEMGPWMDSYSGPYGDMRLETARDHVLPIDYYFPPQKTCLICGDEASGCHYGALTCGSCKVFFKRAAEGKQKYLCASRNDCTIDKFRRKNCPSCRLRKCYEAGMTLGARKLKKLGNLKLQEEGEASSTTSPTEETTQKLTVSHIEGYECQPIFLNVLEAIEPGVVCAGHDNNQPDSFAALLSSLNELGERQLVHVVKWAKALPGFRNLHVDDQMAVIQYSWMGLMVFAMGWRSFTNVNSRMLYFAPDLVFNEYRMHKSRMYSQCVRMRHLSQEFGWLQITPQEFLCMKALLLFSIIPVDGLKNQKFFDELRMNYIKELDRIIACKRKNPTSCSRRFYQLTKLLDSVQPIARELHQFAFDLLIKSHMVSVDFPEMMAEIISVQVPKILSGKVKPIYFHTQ

[5] = system: PC-3; experiment: Cell proliferation, PC-3; format: cell-based, human; settings: AR-negative prostate cancer cell line
[6] = system: AR; settings: cited from earlier work
[7] = Solubility in cell media; format: physicochemical; settings: plasma or biological fluid, kinetic from dmso stock
[8] = target: T2, T877A-AR (Homo sapiens, UniProt P10275, T878A); format: cell-based
T2 sequence (P10275 1-920 T878A): T1 sequence (P10275 1-920 T878A)

[9] = target: T2, T877A-AR; experiment: cell-based; format: binding
[10] = patients ref 2; cited from earlier work
[11] = system: WT or mutant AR (T877A, D879G, W741C, M749L, R629Q); experiment: ARE3-luciferase reporter assay in PC-3 cells, WT and mutant AR panel; format: cell-based, human
[12] = system: DU145; experiment: Cell proliferation, DU145; format: cell-based, human; settings: AR-negative prostate cancer cell line
[13] = target: T3, WT-AR (Homo sapiens, UniProt P10275); experiment: cell-based; format: binding
T3 sequence (P10275 1-920): T1 sequence (P10275 1-920 T878A) with A878T

[14] = system: WT or mutant human AR (T877A, G142V, P533S, T575A, H874Y, R629Q); experiment: GRE2-TATA-Luc reporter assay in COS-7 cells co-transfected with AR; format: cell-based
[15] = system: castration-resistant prostate cancer (CRPC); settings: 1000mg abiraterone daily ref 1, 2; cited from earlier work
[16] = system: W741C-AR; experiment: PSA-ARE3-luc luciferase reporter assay in transfected PC-3 cells, W741C-AR; format: cell-based, human
[17] = system: wild-type (WT)-AR; experiment: PSA-ARE3-luc luciferase reporter assay in transfected PC-3 cells, WT-AR; format: cell-based, human; settings: compared to R1881
[18] = 100mg eplerenone ref 6, cited from earlier work
[19] = system: wild-type (WT)-AR; settings: cited from earlier work
[20] = system: D879G-AR; experiment: PSA-ARE3-luc luciferase reporter assay in transfected PC-3 cells, D879G-AR; format: cell-based, human; settings: compared to R1881
Procedure, shortened: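 Human AR expression plasmid carrying the mutation (confirmed by sequencing) co-transfected with PSA-ARE3-luc reporter into PC-3 cells. Cells grown 30 h in phenol red-free RPMI 1640 with 10% charcoal-stripped serum, then exposed 16 h to test compound (DMSO ≤0.2%) with R1881 as reference agonist. Luminescence read after ONE Glo. Fold change vs DMSO control; EC50 by nonlinear regression; 3 independent experiments, 16 replicates.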

[21] = system: PSA and TMPRSS2 mRNA expression in VCaP cells; experiment: Quantitative RT-PCR of AR-regulated genes, VCaP; format: cell-based, human; settings: 0.1 - 10μM eplerenone, 5 hours
Procedure, shortened: as §1

With `CNC(=O)c1ccc(N2C(=S)N(c3ccc(C#N)c(C(F)(F)F)c3)C(=O)C2(C)C)cc1F` [MDV3100] the “growth inhibition of VCaP cells stimulated by spironolactone” value [1] was “more profound inhibition”, the “growth inhibition of LNCaP cells stimulated by eplerenone” value [2] was “more profound inhibition” and the “growth inhibition of LNCaP cells stimulated by spironolactone” value [2] was “more profound inhibition”. For the same compound, the “inhibition of induction of TMPRSS2 expression by eplerenone” value ([3]; LNCaP, 10μM eplerenone, 10μM MDV3100, 5 hours) was “more significantly than bicalutamide or abiraterone”.
For `C[C@]12CC[C@H](O)CC1=CC[C@@H]1[C@@H]2CC[C@]2(C)C(c3cccnc3)=CC[C@@H]12` [abiraterone], the EC50 [4] is given as 2.6 µM, the “inhibitory effect on proliferation of PC-3” value [5] is given as “No inhibitory effect was observed” and the “binding to the AR” value [6] is given as “failed to identify binding”. The “effect on AR levels” value [6] was “dose-dependent decrease in AR levels”, the “growth inhibition of VCaP cells stimulated by spironolactone” value [1] was “dose-proportional growth inhibition” and the “doses with significant inhibition of proliferation of VCaP” value ([1]; CSS with 0.1nM R1881, 7 days) was no less than 5 µM. The solubility [7] was greater than 25 µM, the “growth inhibition of LNCaP cells stimulated by eplerenone” value [2] was “dose-proportional growth inhibition” and the “growth inhibition of LNCaP cells stimulated by spironolactone” value [2] was “dose-proportional growth inhibition”. The “doses with significant inhibition of proliferation of LNCaP” value ([2]; CSS with 0.1nM R1881, 7 days) was no less than 5 µM, the “inhibition of activation of T877A-AR by 1μM eplerenone” value [8] was “significantly inhibited” and the EC50 [9] was 7.9 µM. The doses safely tolerated [10] was “at least 2000 mg daily”, the “inhibition of stimulated WT and mutant AR activity” value ([11]; 0.1nM R1881, 16 hours) was “dose-proportional inhibition” and the AR inhibition ([11]; 1μM abiraterone) was “up to 32%”. The “increase in reporter-luciferase activity (agonistic activity) with WT-AR or any mutation tested” value ([11]; doses up to 25μM) was “did not observe an increase in reporter-luciferase activity; also recorded: no agonistic activity was observed”, the “regulation of PSA and TMPRSS2 in LNCaP cells treated with abiraterone” value ([3]; 5μM abiraterone, 0.1nM R1881, 5 hours) was “down-regulation” and the “inhibitory effect on proliferation of DU145” value [12] was “No inhibitory effect was observed”. For the same compound, the EC50 [13] was 13.4 µM, the “inhibition of R629Q-AR” value ([14]; COS-7, 10nM DHT, compared with PC-3 ARE3-luciferase assay) was “Higher concentrations of abiraterone were required” and the “inhibition of WT-AR, T877A-AR, G142V-AR, P533S-AR, T575A-AR and H874Y-AR” value ([14]; COS-7, activated by 10nM DHT for 24 hours, 0.1 - 5μM) was “dose-proportional inhibition”. The “objective tumor responses, CRPC patients” value [15] was “up to 60%”.
For `CC(O)(CS(=O)(=O)c1ccc(F)cc1)C(=O)Nc1ccc(C#N)c(C(F)(F)F)c1` (stereo not shown) [bicalutamide], the “activation of W741C-AR” value [16] was “activated”.
In the case of `C[C@@H]1C[C@H]2[C@@H]3CCC4=CC(=O)C=C[C@]4(C)[C@@]3(F)[C@@H](O)C[C@]2(C)[C@@]1(O)C(=O)CO` [dexamethasone], the “activation of WT-AR” value [17] is reported as “do not activate”.
For `COC(=O)[C@@H]1CC2=CC(=O)CC[C@]2(C)[C@@]23O[C@@H]2C[C@@]2(C)[C@@H](CC[C@@]24CCC(=O)O4)[C@H]13` [eplerenone], the Cmax [18] is listed as 1720 ± 280 ng/mL, the Cmax ([18]; read-out: Cmax (equivalent)) is listed as 4.2 µM and the “binding and activation of wild-type (WT)-AR” value [19] is listed as “did not bind and activate”. For the same compound, the “proliferation of VCaP (WT-AR)” value [1] was “only spironolactone increased the proliferation”, the “proliferation of hormone-stripped LNCaP (T877A-AR)” value [2] was “increased proliferation” and the “expression of PSA and TMPRSS2 in LNCaP” value ([3]; 0.1 - 10μM eplerenone, 5 hours) was “significantly increased expression”. For the same compound, the “activation of W741C-AR” value [16] was “does not activate”, the “activation of D879G-AR” value [20] was “does not activate” and the “activation of WT-AR” value [17] was “does not activate”. The “expression of PSA and TMPRSS2 in VCaP” value [21] was “not in VCaP”.
For `C[C@]12C=CC(=O)C=C1CC[C@@H]1[C@@H]2C(=O)C[C@@]2(C)[C@H]1CC[C@]2(O)C(=O)CO` [prednisone], the “activation of WT-AR” value [17] was “do not activate”.
With `CC(=O)S[C@@H]1CC2=CC(=O)CC[C@]2(C)[C@H]2CC[C@@]3(C)[C@@H](CC[C@@]34CCC(=O)O4)[C@H]12` [spironolactone] the “proliferation of VCaP (WT-AR)” value [1] was “increased the proliferation”, the “proliferation of hormone-stripped LNCaP (T877A-AR)” value [2] was “increased proliferation” and the “activation of D879G-AR” value [20] was “activates”. For the same compound, the “activation of WT-AR” value [17] was “activates”.
